Reference: ChEMBL document CHEMBL1148625, “3-(1,1-dioxo-2H-(1,2,4)-benzothiadiazin-3-yl)-4-hydroxy-2(1H)-quinolinones, potent inhibitors of hepatitis C virus RNA-dependent RNA polymerase” (J Med Chem, 2006)

Columns and labels:
[1] = Cmax in Beagle dog at 0.8 mg/kg, iv or 4.0 mg/kg, po; assay type: ADME, organism-based, Canis lupus familiaris; conditions: in vivo
Method in brief: (§1)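 Single-dose study, with separate intravenous and oral administrations at the listed mg/kg. Plasma concentrations were followed over time, and mean values were derived for Cmax, T1/2, clearance (mL/min/kg), Vdss (L/kg) and oral bioavailability (%).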

[2] = Cmax in cynomolgus monkey at 0.8 mg/kg, iv or 4.0 mg/kg, po; assay type: ADME, organism-based, Macaca fascicularis; conditions: in vivo; method in brief: as §1
[3] = Half life in cynomolgus monkey at 0.8 mg/kg, iv or 4.0 mg/kg, po; assay type: ADME, organism-based, Macaca fascicularis; conditions: in vivo; method in brief: as §1
[4] = Oral bioavailability in Sprague-Dawley rat at 1.3 mg/kg, iv or 3.4 mg/kg, po; assay type: ADME, organism-based; conditions: in vivo
Method in brief: (§2)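 Single intravenous or oral doses given to Sprague-Dawley rats. Values are reported as means: Cmax (ng/mL), half-life (min), plasma clearance (mL/min/kg), steady-state volume of distribution (L/kg) and oral bioavailability F (%).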

[5] = Oral bioavailability in Beagle dog at 0.8 mg/kg, iv or 4.0 mg/kg, po; assay type: ADME, organism-based, Canis lupus familiaris; conditions: in vivo; method in brief: as §1
[6] = Oral bioavailability in cynomolgus monkey at 0.8 mg/kg, iv or 4.0 mg/kg, po; assay type: ADME, organism-based, Macaca fascicularis; conditions: in vivo; method in brief: as §1
Hepatitis C virus = experiment: Protein binding in Huh7 cells using HCV 1b replicon by a replicon cell assay in presence of alpha-acid glycoprotein; assay type: functional, organism-based, Hepacivirus hominis; conditions: genotype 1b, Huh-7
Cytochrome P450 3A4 = Cytochrome P450 3A4 (Homo sapiens, UniProt P08684); experiment: Effect on CYP3A4 induction; assay type: ADME
Chain of Cytochrome P450 3A4 (P08684 whole entry): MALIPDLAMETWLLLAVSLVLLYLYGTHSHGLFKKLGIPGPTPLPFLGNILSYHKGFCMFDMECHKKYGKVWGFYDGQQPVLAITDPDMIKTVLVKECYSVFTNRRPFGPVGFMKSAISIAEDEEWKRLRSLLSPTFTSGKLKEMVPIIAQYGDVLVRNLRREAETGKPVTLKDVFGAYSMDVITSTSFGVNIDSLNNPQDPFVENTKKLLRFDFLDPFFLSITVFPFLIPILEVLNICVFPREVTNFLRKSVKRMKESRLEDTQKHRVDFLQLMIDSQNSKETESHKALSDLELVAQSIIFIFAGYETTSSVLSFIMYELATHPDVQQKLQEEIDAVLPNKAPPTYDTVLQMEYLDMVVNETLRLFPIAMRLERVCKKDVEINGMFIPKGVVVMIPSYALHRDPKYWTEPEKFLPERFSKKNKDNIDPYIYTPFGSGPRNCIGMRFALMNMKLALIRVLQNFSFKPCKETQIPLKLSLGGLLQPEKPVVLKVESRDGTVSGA

[7] = Half life in Sprague-Dawley rat at 1.3 mg/kg, iv or 3.4 mg/kg, po; assay type: ADME, organism-based; conditions: in vivo; method in brief: as §2
[8] = molecular target: T1, RNA-directed RNA polymerase (Hepacivirus hominis, UniProt O39930); experiment: Inhibitory activity against HCV 1a NS5B RNA polymerase
T1 sequence (O39930 whole entry): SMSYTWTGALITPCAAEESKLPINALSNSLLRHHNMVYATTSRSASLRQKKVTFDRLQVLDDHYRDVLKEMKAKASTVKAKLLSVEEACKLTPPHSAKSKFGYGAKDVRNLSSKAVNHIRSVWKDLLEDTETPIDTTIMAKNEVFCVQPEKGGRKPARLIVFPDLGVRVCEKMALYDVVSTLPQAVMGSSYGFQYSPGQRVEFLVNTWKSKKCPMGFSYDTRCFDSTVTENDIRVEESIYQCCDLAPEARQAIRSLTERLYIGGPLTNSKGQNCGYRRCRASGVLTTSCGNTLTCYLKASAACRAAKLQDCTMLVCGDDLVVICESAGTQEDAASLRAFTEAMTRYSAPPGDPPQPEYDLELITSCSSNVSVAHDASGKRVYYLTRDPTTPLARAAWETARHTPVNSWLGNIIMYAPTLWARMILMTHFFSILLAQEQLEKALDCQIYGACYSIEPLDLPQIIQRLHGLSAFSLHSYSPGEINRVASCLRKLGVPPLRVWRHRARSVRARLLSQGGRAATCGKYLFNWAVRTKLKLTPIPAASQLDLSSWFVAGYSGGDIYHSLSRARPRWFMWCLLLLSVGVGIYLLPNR

[9] = molecular target: T1, RNA-directed RNA polymerase; experiment: Inhibitory activity against HCV 1b NS5B RNA polymerase; parameters: species or system Hepatitis C virus subtype 1b
Method in brief: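 Scintillation proximity polymerase assay with HCV NS5B (genotype 1b, J4 strain, Δ21 construct) at 50 or 10 nM. The reaction used [α-33P]GTP and GTP with 5′-biotinylated oligo(rG13)/poly(rC) in 20 mM Tris-Cl pH 7.5 containing MgCl2, KCl, DTT and 0.05% BSA. It ran 2 h at 25 °C, was stopped with an equal volume of 100 mM EDTA, then captured on streptavidin FlashPlates and counted; n = 4.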

[10] = molecular target: T1, RNA-directed RNA polymerase; experiment: Inhibitory activity against HCV 2a NS5B RNA polymerase; parameters: species or system Hepatitis C virus genotype 2
[11] = molecular target: T2, DNA polymerase alpha catalytic subunit (Homo sapiens, UniProt P09884); experiment: Inhibitory activity against human DNA-polymerase-alpha
T2 sequence (P09884 whole entry): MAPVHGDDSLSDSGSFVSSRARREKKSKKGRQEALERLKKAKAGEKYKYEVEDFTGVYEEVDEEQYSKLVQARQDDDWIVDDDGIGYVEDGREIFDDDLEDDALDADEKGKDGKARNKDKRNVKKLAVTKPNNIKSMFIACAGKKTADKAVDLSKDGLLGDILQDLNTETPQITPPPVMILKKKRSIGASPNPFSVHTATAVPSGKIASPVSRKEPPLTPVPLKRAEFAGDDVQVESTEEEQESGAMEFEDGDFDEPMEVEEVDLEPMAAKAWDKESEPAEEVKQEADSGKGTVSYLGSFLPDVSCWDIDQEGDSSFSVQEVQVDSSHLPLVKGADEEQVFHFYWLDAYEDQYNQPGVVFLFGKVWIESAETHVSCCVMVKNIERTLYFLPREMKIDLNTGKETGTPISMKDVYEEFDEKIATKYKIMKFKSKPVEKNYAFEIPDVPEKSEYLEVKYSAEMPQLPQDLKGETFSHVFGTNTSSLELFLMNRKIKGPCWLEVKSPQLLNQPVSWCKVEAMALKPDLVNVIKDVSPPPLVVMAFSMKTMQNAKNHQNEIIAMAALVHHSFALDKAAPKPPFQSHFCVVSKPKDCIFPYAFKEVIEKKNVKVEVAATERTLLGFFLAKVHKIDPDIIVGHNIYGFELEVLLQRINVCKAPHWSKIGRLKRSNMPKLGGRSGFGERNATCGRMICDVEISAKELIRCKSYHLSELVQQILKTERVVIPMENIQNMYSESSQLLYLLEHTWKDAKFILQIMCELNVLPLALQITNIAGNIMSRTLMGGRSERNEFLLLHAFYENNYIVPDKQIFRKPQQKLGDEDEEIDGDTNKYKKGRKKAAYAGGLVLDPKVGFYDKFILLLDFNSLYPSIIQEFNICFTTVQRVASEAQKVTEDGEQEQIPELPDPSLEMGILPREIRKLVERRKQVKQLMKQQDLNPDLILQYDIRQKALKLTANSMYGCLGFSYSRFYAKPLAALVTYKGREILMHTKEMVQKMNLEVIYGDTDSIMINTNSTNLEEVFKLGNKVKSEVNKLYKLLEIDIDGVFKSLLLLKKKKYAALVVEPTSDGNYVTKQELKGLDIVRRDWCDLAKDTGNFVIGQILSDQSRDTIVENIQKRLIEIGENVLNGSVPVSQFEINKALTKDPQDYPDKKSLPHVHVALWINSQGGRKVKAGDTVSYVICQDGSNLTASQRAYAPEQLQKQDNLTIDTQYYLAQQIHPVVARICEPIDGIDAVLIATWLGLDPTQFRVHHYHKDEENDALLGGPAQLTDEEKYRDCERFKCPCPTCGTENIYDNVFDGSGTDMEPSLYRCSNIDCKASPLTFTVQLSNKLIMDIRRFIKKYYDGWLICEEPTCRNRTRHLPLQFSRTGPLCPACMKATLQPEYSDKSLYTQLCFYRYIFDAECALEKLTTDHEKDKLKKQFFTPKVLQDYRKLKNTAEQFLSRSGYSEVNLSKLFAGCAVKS

DNA polymerase beta = DNA polymerase beta (Homo sapiens, UniProt P06746); experiment: Inhibitory activity against human DNA-polymerase-beta

Cmax [1]: 4460 ng/mL
Cmax [2]: 5440 ng/mL
half-life [3]: 1.61 h
bioavailability [4]: 44%
bioavailability [5]: > 35%
bioavailability [6]: > 53%
EC50 (Hepatitis C virus): 180 nM
Activity (Cytochrome P450 3A4): Active
half-life [7]: 3.04 h
IC50 [8]: 49 nM
IC50 [9]: 10 nM
IC50 [10]: 13 nM
IC50 [11]: > 50000 nM
IC50 (DNA polymerase beta): > 50000 nM
SMILES: O=c1c(C2=Nc3ccccc3S(=O)(=O)N2)c(O)c2cc(F)ccc2n1CCC1CC1
